Source: ChEMBL document CHEMBL4411287, “Discovery and optimization of a series of 3-substituted indazole derivatives as multi-target kinase inhibitors for the treatment of lung squamous cell carcinoma” (Eur J Med Chem, 2019)

Key:
[1] = target: T1, Discoidin domain-containing receptor 2 (Homo sapiens, UniProt Q16832); test: Inhibition of DDR2 (unknown origin) using poly (Glu, Tyr) 4:1 substrate after 60 mins by ELISA
T1 sequence (Q16832 whole entry): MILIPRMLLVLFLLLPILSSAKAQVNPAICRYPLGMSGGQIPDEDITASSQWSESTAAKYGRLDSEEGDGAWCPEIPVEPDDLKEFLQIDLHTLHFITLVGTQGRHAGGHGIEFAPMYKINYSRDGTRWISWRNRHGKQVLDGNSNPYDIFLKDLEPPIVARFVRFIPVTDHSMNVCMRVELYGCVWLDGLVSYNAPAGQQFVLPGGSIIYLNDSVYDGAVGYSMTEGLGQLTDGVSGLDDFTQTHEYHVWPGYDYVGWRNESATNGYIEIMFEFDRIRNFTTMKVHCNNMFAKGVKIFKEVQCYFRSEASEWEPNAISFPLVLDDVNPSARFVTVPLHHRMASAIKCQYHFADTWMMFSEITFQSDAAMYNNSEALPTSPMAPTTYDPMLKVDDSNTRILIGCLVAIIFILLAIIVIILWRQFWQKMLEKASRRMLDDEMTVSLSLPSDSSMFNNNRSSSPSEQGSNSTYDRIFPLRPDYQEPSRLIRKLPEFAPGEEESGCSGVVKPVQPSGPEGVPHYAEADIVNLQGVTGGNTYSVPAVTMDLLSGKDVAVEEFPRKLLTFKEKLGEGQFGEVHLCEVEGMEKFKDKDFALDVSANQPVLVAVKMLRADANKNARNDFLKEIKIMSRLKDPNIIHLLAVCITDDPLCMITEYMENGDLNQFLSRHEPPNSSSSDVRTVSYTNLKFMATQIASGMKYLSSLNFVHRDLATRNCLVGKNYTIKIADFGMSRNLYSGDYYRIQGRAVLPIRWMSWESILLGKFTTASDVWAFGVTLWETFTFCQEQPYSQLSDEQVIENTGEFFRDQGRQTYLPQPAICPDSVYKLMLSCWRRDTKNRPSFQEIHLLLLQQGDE

[2] = system: NCI-H2286; test: Antiproliferative activity against human NCI-H2286 cells at 100 nM after 72 hrs by CCK8 assay relative to control; assay type: functional
[3] = system: KG-1; test: Antiproliferative activity against human KG1 cells after 72 hrs by CCK8 assay; conditions: KG-1, 72 h
[4] = AUC (0 to t) in ICR(CD-1) mouse at 10 mg/kg, po administered via gavage by triple quadrupole mass spectrometric analysis; assay type: ADME, organism-based; conditions: in vivo
Procedure, shortened: (§1)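 Oral gavage at 1 mg/mL in 1% Tween80/water to male ICR mice (18-22 g, n=3). Plasma sampled at 0.25, 0.5, 1, 2, 4, 8 and 24 h, protein precipitated with methanol:acetonitrile (1:1) containing internal standard, and quantified by UPLC-triple quadrupole MS. AUC and MRT were taken from per-animal time-concentration curves. Cmax is the maximum plasma level and Tmax the time to reach it.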

[5] = Half life in ICR(CD-1) mouse at 10 mg/kg, po administered via gavage by triple quadrupole mass spectrometric analysis; assay type: ADME, organism-based; conditions: in vivo; procedure, shortened: as §1
[6] = Cmax in ICR(CD-1) mouse at 10 mg/kg, po administered via gavage by triple quadrupole mass spectrometric analysis; assay type: ADME, organism-based; design: dose 10 mg/kg, route oral; conditions: in vivo; procedure, shortened: as §1
[7] = system: NCI-H2286; test: Antiproliferative activity against human NCI-H2286 cells after 72 hrs by CCK8 assay; conditions: NCI-H2286, 72 h
[8] = MRT in ICR(CD-1) mouse at 10 mg/kg, po administered via gavage by triple quadrupole mass spectrometric analysis; assay type: ADME, organism-based; conditions: in vivo
Procedure, shortened: (§2)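 Dosed by gavage at 1 mg/mL in 1% Tween80/water to male ICR mice, 18-22 g, n=3. Blood taken at 0.25, 0.5, 1, 2, 4, 8 and 24 h. Plasma precipitated with methanol:acetonitrile (1:1) containing internal standard, then UPLC-MS/MS on a C18 column with an ammonium acetate/formic acid–acetonitrile gradient. Tmax read directly from the data; MRT calculated per animal from concentration–time curves.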

[9] = Tmax in ICR(CD-1) mouse at 10 mg/kg, po administered via gavage by triple quadrupole mass spectrometric analysis; assay type: ADME, organism-based; conditions: in vivo; procedure, shortened: as §2
[10] = AUC (0 to infinity) in ICR(CD-1) mouse at 10 mg/kg, po administered via gavage by triple quadrupole mass spectrometric analysis; assay type: ADME, organism-based; design: dose 10 mg/kg, route oral, time infinity; conditions: in vivo; procedure, shortened: as §1
[11] = target: T2, Discoidin domain-containing receptor 2 (Homo sapiens) (UniProt Q16832); test: Inhibition of DDR2 (unknown origin) at 100 nM using poly (Glu, Tyr) 4:1 substrate after 60 mins by ELISA relative to control
T2 sequence (whole entry): T1 sequence (Q16832 whole entry)
Procedure, shortened: (§3)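 ELISA with purified recombinant DDR2 on poly(Glu,Tyr) 4:1 precoated at 20 µg/mL. 10 µM ATP in HEPES pH 7.4 buffer with MgCl2, MnCl2, Na3VO4 and DTT, 1% DMSO; 60 min at 37 °C. Phosphotyrosine detected by PY99 and HRP anti-mouse IgG with o-phenylenediamine at A490. Inhibition = 1−A490/A490control; two separate experiments.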

[12] = target: T2, Discoidin domain-containing receptor 2 (Homo sapiens); test: Inhibition of DDR2 (unknown origin) at 1000 nM using poly (Glu, Tyr) 4:1 substrate after 60 mins by ELISA relative to control; procedure, shortened: as §3

Row | Structure (SMILES) | IC50 [1] | IC50 [3] | also measured
1 | Cc1ccc(C(=O)Nc2cccc(C(F)(F)F)c2)cc1-c1ccc2c(-c3cnn(C(C)C)c3)n[nH]c2c1 | 7.7 nM | 452 nM | Activity [2]: 31%
2 | O=C(Nc1ccc(Cl)c(-c2ccc3cn[nH]c3c2)c1)c1cccc(C(F)(F)F)c1 | 9.5 nM |  | 
3 | Cc1ccc(C(=O)Nc2ccc(N3CCN(C)CC3)cc2)cc1-c1ccc2cn[nH]c2c1 |  |  | inhibition [11]: 25.8%
4 | Nc1n[nH]c2cc(-c3cccc(NC(=O)c4cccc(C(F)(F)F)c4)c3)ccc12 |  |  | inhibition [11]: 22.8%; inhibition [12]: 24.8%
5 | Cc1ccc(C(=O)Nc2cccc(N3CCN(C)CC3)c2)cc1-c1ccc2cn[nH]c2c1 |  |  | inhibition [11]: 37.3%
6 | Cc1ccc(C(=O)Nc2cccc(C(F)(F)F)c2)cc1-c1ccc2c(-c3ccc(N4CCN(C)CC4)cc3)n[nH]c2c1 | 8.8 nM | 136 nM | AUC(0-t) [4]: 44 ng·h/mL; Cmax [6]: 15.9 ng/mL; IC50 [7]: 89.5 nM; Tmax [9]: 1.33 h
7 | Nc1n[nH]c2ccc(-c3cccc(NC(=O)c4cccc(C(F)(F)F)c4)c3)cc12 |  |  | inhibition [11]: 13.1%; inhibition [12]: 35.9%
8 | COc1ccc(NC(=O)c2cccc(C(F)(F)F)c2)cc1-c1ccc2cn[nH]c2c1 | 67.9 nM |  | 
9 | Cc1ccc(C(=O)Nc2cccc(C(F)(F)F)c2)cc1-c1ccc2c(-c3ccc(N4CCC(N5CCOCC5)CC4)cc3)n[nH]c2c1 | 8.7 nM | 177 nM | 
10 | Cc1ccc(C(=O)Nc2cccc(C(F)(F)F)c2)cc1-c1ccc2c(-c3ccc(N4CCOCC4)cc3)n[nH]c2c1 | 21.6 nM | 561 nM | IC50 [7]: 140 nM
11 | Cc1ccc(C(=O)Nc2cc(CN3CCN(C4CCCC4)CC3)cc(C(F)(F)F)c2)cc1-c1ccc2cn[nH]c2c1 | 7 nM |  | 
12 | Cc1cc(NC(=O)c2cccc(C(F)(F)F)c2)cc(-c2ccc3cn[nH]c3c2)c1 |  |  | inhibition [11]: 27.4%

Second part, led by results:

Row | IC50 [1] | Structure (SMILES) | IC50 [3] | also measured
13 | 3.7 nM | Cc1ccc(C(=O)Nc2cccc(C(F)(F)F)c2)cc1-c1ccc2c(-c3cnn(CC(C)O)c3)n[nH]c2c1 (centres undefined) | 339 nM | AUC(0-t) [4]: 324 ng·h/mL; half-life [5]: 0.75 h; Cmax [6]: 202 ng/mL; IC50 [7]: 196 nM; MRT [8]: 1.37 h; Tmax [9]: 0.25 h; AUC(0-inf) [10]: 334 ng·h/mL
14 | 1.2 nM | Cc1ccc(C(=O)Nc2cccc(C(C)C)c2)cc1-c1ccc2cn[nH]c2c1 |  | 
15 | 4.7 nM | Cc1ccc(C(=O)Nc2cc(CN3CCN(C)CC3)cc(C(F)(F)F)c2)cc1-c1ccc2cn[nH]c2c1 |  | 
16 | 3.9 nM | CCN1CCN(Cc2cc(NC(=O)c3ccc(C)c(-c4ccc5cn[nH]c5c4)c3)cc(C(F)(F)F)c2)CC1 |  | 
17 | 2.6 nM | CCn1cc(-c2n[nH]c3cc(-c4cc(C(=O)Nc5cccc(C(F)(F)F)c5)ccc4C)ccc23)cn1 | 257 nM | IC50 [7]: 19.8 nM
18 | 5.5 nM | Cc1ccc(NC(=O)c2cccc(C(F)(F)F)c2)cc1-c1ccc2cn[nH]c2c1 |  | 
19 | 6.2 nM | Cc1ccc(C(=O)Nc2cccc(C(F)(F)F)c2)cc1-c1ccc2c(-c3ccc(CN4CCN(C)CC4)cc3)n[nH]c2c1 | 120 nM | Activity [2]: 13%
20 | 6.5 nM | Cc1ccc(C(=O)Nc2cccc(C(F)(F)F)c2)cc1-c1ccc2c(-c3ccc(C(=O)N4CCN(C)CC4)cc3)n[nH]c2c1 | 300 nM | Activity [2]: 45%
21 | 2.9 nM | Cc1ccc(C(=O)Nc2cccc(C(F)(F)F)c2)cc1-c1ccc2c(-c3cnn(CCO)c3)n[nH]c2c1 | 174 nM | Activity [2]: 35%
